Measured values reported in ChEMBL document CHEMBL1153856, “Synthesis and spectral characterization of a new class of N-(N-methylpiperazinoacetyl)-2,6-diarylpiperidin-4-ones: antimicrobial, analgesic and antipyretic studies” (2009).
In brackets after ≈: the same amount, converted by molar mass.

Key:
Assay type in all cases: functional
[1] = test system: Salmonella enterica subsp. enterica serovar Typhi str. CT18; assay: Antimicrobial activity against Salmonella typhi after 24 hrs by twofold serial dilution method
How it was run: (§1)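 Twofold serial broth dilution in nutrient broth at pH 7.4 ± 0.2. Compound stocks were 1 mg/mL in DMSO, diluted 1:5 into seeded broth, then six serial dilutions. Inocula came from 24 h nutrient-agar cultures, final 10⁵ cfu/mL. Incubation was 37 ± 1 °C for 24 h, with growth and solvent controls. MIC was read visually; ciprofloxacin was the standard.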

Rattus norvegicus [2] = assay: Antipyretic activity against brewer's yeast-induced hyperthermia in Wistar rat assessed as change in rectal temperature at 60 mg/kg, po after 90 mins
How it was run: (§2)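 Wistar rats of both sexes, 200–250 g, received brewer's yeast in normal saline sc. Rectal temperature was taken with a digital thermometer (precision 0.1 °C). At 18 h, rats whose temperature had risen 0.3–0.5 °C were selected. Test compounds (30 or 60 mg/kg) or indomethacin (5 mg/kg) were given orally in 1% CMC; controls received vehicle only. Temperature was measured at 30, 60, 90, 120 and 150 min, mean ± SEM.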

Mus musculus [3] = assay: Analgesic activity in albino mouse assessed as inhibition of acetic acid-induced writhing response at 90 mg/kg, po administered 1 hr prior to acetic acid challenge relative to control
How it was run: (§3)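 Albino mice of both sexes, 20–25 g, n = 6 per group. Doses of 30, 60 or 90 mg/kg were given orally as suspensions in 1% sodium CMC. 1 h later, 1% acetic acid in normal saline (10 mL/kg) was injected ip. Complete extension of either hind limb counted as a writhe. Counting started 5 min after injection and ran 30 min. Results are % inhibition = [1 − T/C] × 100 versus vehicle controls, mean ± SEM.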

Staphylococcus aureus = assay: Antimicrobial activity against Staphylococcus aureus after 24 hrs by twofold serial dilution method; how it was run: as §1
Aspergillus niger = assay: Antimicrobial activity against Aspergillus niger after 72 to 96 hrs by twofold serial dilution method
How it was run: (§4)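 Twofold serial broth dilution in Sabouraud dextrose broth at pH 5.6. Spores came from 1–7-day Sabouraud agar slants, final inoculum 1.1–1.5 × 10² cfu/mL. Compound stocks were 1 mg/mL in DMSO, diluted 1:5 into seeded broth, then six serial dilutions. Incubation was 28 ± 1 °C for 72–96 h, with growth and solvent controls. MIC was read visually; amphotericin B was the standard.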

Candida albicans = assay: Antimicrobial activity against Candida albicans after 72 to 96 hrs by twofold serial dilution method; how it was run: as §4
Rattus norvegicus [4] = assay: Antipyretic activity against brewer's yeast-induced hyperthermia in Wistar rat assessed as change in rectal temperature at 30 mg/kg, po after 90 mins; how it was run: as §2
Mus musculus [5] = assay: Analgesic activity in albino mouse assessed as inhibition of acetic acid-induced writhing response at 30 mg/kg, po administered 1 hr prior to acetic acid challenge relative to control; how it was run: as §3
Rattus norvegicus [6] = assay: Antipyretic activity against brewer's yeast-induced hyperthermia in Wistar rat assessed as change in rectal temperature at 30 mg/kg, po after 30 mins; how it was run: as §2
Klebsiella pneumoniae = assay: Antimicrobial activity against Klebsiella pneumoniae after 24 hrs by twofold serial dilution method; how it was run: as §1
Aspergillus flavus = assay: Antimicrobial activity against Aspergillus flavus after 72 to 96 hrs by twofold serial dilution method; how it was run: as §4
Rattus norvegicus [7] = assay: Antipyretic activity against brewer's yeast-induced hyperthermia in Wistar rat assessed as change in rectal temperature at 30 mg/kg, po after 120 mins; how it was run: as §2
Rattus norvegicus [8] = assay: Antipyretic activity against brewer's yeast-induced hyperthermia in Wistar rat assessed as change in rectal temperature at 60 mg/kg, po after 60 mins; how it was run: as §2
Rattus norvegicus [9] = assay: Antipyretic activity against brewer's yeast-induced hyperthermia in Wistar rat assessed as change in rectal temperature at 30 mg/kg, po after 150 mins; how it was run: as §2
Rattus norvegicus [10] = assay: Antipyretic activity against brewer's yeast-induced hyperthermia in Wistar rat assessed as change in rectal temperature at 60 mg/kg, po after 30 mins; how it was run: as §2
Rattus norvegicus [11] = assay: Antipyretic activity against brewer's yeast-induced hyperthermia in Wistar rat assessed as change in rectal temperature at 60 mg/kg, po after 150 mins; how it was run: as §2
Rattus norvegicus [12] = assay: Antipyretic activity against brewer's yeast-induced hyperthermia in Wistar rat assessed as change in rectal temperature at 30 mg/kg, po after 60 mins; how it was run: as §2
Escherichia coli = assay: Antimicrobial activity against Escherichia coli after 24 hrs by twofold serial dilution method; how it was run: as §1
Mus musculus [13] = assay: Analgesic activity in albino mouse assessed as inhibition of acetic acid-induced writhing response at 60 mg/kg, po administered 1 hr prior to acetic acid challenge relative to control; how it was run: as §3
Rattus norvegicus [14] = assay: Antipyretic activity against brewer's yeast-induced hyperthermia in Wistar rat assessed as change in rectal temperature at 60 mg/kg, po after 120 mins; how it was run: as §2
Pseudomonas aeruginosa = assay: Antimicrobial activity against Pseudomonas aeruginosa after 24 hrs by twofold serial dilution method; how it was run: as §1
Rhizopus = assay: Antimicrobial activity against Rhizopus sp. after 72 to 96 hrs by twofold serial dilution method; how it was run: as §4

Structure (SMILES)	MIC [1] [µg/mL]	Activity (Rattus norvegicus [2]) [°C]	inhibition in vivo at 90 mg/kg (Mus musculus [3]) [%]	MIC (Staphylococcus aureus) [µg/mL]	MIC (Aspergillus niger) [µg/mL]	MIC (Candida albicans) [µg/mL]	Activity (Rattus norvegicus [4]) [°C]	inhibition in vivo at 30 mg/kg (Mus musculus [5]) [%]	Activity (Rattus norvegicus [6]) [°C]	MIC (Klebsiella pneumoniae) [µg/mL]	MIC (Aspergillus flavus) [µg/mL]	Activity (Rattus norvegicus [7]) [°C]	Activity (Rattus norvegicus [8]) [°C]	Activity (Rattus norvegicus [9]) [°C]	Activity (Rattus norvegicus [10]) [°C]	Activity (Rattus norvegicus [11]) [°C]	Activity (Rattus norvegicus [12]) [°C]	MIC (Escherichia coli) [µg/mL]	inhibition in vivo at 60 mg/kg (Mus musculus [13]) [%]	MIC (Rhizopus) [µg/mL]	further results
COc1ccc(C2C(C)C(=O)C(C)C(c3ccc(OC)cc3)N2C(=O)CN2CCN(C)CC2)cc1 (stereo unspecified)	100 (≈ 208 µM)	37.9	38.7	12.5 (≈ 26.1 µM)	25 (≈ 52.1 µM)	6.25 (≈ 13 µM)	37.95	46.2	38.1	25 (≈ 52.1 µM)	12.5 (≈ 26.1 µM)	37.8	38.95	37.7	38.01	37.6	38.01	25 (≈ 52.1 µM)	59.1	25 (≈ 52.1 µM)	Activity (Rattus norvegicus [14]): 37.85 °C; MIC (Pseudomonas aeruginosa): 50 µg/mL (≈ 104 µM)
CCC1C(=O)CC(c2ccccc2)N(C(=O)CN2CCN(C)CC2)C1c1ccccc1 (stereo unspecified)	100 (≈ 238 µM)	38.1	1.2	100 (≈ 238 µM)	200 (≈ 477 µM)	100 (≈ 238 µM)	38.15	8	38.27	50 (≈ 119 µM)	> 200	38.01	38.2	38.98	38.25	38.9	38.22	> 200	4.5	> 200	Activity (Rattus norvegicus [14]): 38.95 °C; MIC (Pseudomonas aeruginosa): 200 µg/mL (≈ 477 µM)
CC1C(=O)CC(c2ccccc2)N(C(=O)CN2CCN(C)CC2)C1c1ccccc1 (stereo unspecified)	200 (≈ 493 µM)	38.02	17.7	> 200	100 (≈ 247 µM)	> 200	38.1	6.3	38.25	200 (≈ 493 µM)	100 (≈ 247 µM)	38.03	38.1	38.01	38.2	38.95	38.2	100 (≈ 247 µM)	15.6	> 200	Activity (Rattus norvegicus [14]): 38.01 °C; MIC (Pseudomonas aeruginosa): > 200 µg/mL
C[C@@H]1[C@H](O)[C@@H](C)/C=C/C=C/C=C/C=C/C=C/C=C/C=C/[C@H](O[C@@H]2O[C@H](C)[C@@H](O)[C@H](N)[C@@H]2O)C[C@@H]2O[C@](O)(C[C@@H](O)C[C@@H](O)[C@H](O)CC[C@@H](O)C[C@@H](O)CC(=O)O[C@H]1C)C[C@H](O)[C@H]2C(=O)O [AMPHOTERICIN B]	–	–	–	–	50 (≈ 54.1 µM)	25 (≈ 27.1 µM)	–	–	–	–	50 (≈ 54.1 µM)	–	–	–	–	–	–	–	–	25 (≈ 27.1 µM)	–
CC(=O)Oc1ccccc1C(=O)O [ASPIRIN]	–	–	38.6	–	–	–	–	44.8	–	–	–	–	–	–	–	–	–	–	57.9	–	–
O=C(O)c1cn(C2CC2)c2cc(N3CCNCC3)c(F)cc2c1=O [CIPROFLOXACIN]	50 (≈ 151 µM)	–	–	–	–	–	–	–	–	25 (≈ 75.4 µM)	–	–	–	–	–	–	–	25 (≈ 75.4 µM)	–	–	–
